# Measurements taken from ChEMBL document CHEMBL1938274, “Discovery of potent and specific CXCR3 antagonists” (Bioorg Med Chem Lett, 2012).
# System: not listed separately
# Experiment: Permeability of the compound at pH 5 to 7.4 by PAMPA
# Type: ADME
# Details: read-out: permeability
# How it was run: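 PAMPA permeability measured across pH 5 to 7.4.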
row,Papp,SMILES
1,0.8 ×10⁻⁶ cm/s,CCS(=O)(=O)CCN(C(=O)Cc1ccc(C(F)(F)F)c(F)c1)[C@H](C)c1nc2ncccc2c(=O)n1-c1ccc(F)cc1

# System: Blood
# Experiment: Drug level in C57BL/6 mouse blood at 1 mg/kg, sc after 1 hr
# Type: ADME, organism-based
# Set-up: dose 1 mg/kg, route subcutaneous
# Details: in vivo
# How it was run: (§1)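 C57BL/6 mice given bleomycin intra-tracheally and dosed subcutaneously by osmotic mini-pump for 6 days; plasma collected to measure drug level, reported 1 h post dose.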
row,Drug uptake,SMILES
1,0.16 µM,CCOc1ccc(-n2c([C@@H](C)N(Cc3cccnc3)C(=O)Cc3ccc(OC(F)(F)F)cc3)nc3ncccc3c2=O)cc1

# System: PBL
# Experiment: Toxicity in human PBL assessed as chromosomal aberrations at 7.81 to 1000 ug/mL
# Type: cell-based
# Details: not given
# How it was run: (§2)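 Cultured human peripheral blood lymphocytes exposed at 7.81–1000 μg/mL, with and without S9 metabolic activation; chromosomal aberrations scored.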
row,SMILES,Activity
1,C[C@H](c1nc2ncccc2c(=O)n1-c1ccc(C#N)cc1)N(CCS(C)(=O)=O)C(=O)Cc1ccc(F)c(C(F)(F)F)c1,Toxic
2,C[C@H](c1nc2ncccc2c(=O)n1-c1ccc(C#N)cc1)N(CC1CCS(=O)(=O)CC1)C(=O)Cc1ccc(C(F)(F)F)c(F)c1,Toxic
3,C[C@H](c1nc2ccccn2c(=O)c1-c1ccc(C#N)cc1)N(CC1CCS(=O)(=O)CC1)C(=O)Cc1ccc(OC(F)(F)F)cc1,Toxic
4,CCS(=O)(=O)CCN(C(=O)Cc1ccc(C(F)(F)F)c(F)c1)[C@H](C)c1nc2ncccc2c(=O)n1-c1ccc(F)cc1,Non-toxic
5,CCS(=O)(=O)CCN(C(=O)Cc1ccc(F)c(C(F)(F)F)c1)[C@H](C)c1nc2ncccc2c(=O)n1-c1ccc(Cl)cc1,Non-toxic

# Target: T1, C-X-C chemokine receptor type 3 (Homo sapiens, UniProt P49682)
# T1 sequence (P49682 whole entry): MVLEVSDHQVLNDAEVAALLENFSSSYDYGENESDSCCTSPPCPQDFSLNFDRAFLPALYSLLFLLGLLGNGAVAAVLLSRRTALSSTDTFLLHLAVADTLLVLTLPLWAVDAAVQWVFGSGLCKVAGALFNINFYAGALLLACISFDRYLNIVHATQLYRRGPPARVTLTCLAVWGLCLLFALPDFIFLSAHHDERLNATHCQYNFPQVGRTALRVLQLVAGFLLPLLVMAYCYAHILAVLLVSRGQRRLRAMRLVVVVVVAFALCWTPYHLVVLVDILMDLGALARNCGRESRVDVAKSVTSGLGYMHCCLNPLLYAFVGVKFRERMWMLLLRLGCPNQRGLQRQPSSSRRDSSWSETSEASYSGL
# Experiment: Displacement of [125I]-IP-10 from CXCR3 in presence of 100% human serum
# Details: not given
row,SMILES,IC50
1,C[C@H](c1nc2ncccc2c(=O)n1-c1ccc(C#N)cc1)N(CCS(C)(=O)=O)C(=O)Cc1ccc(F)c(C(F)(F)F)c1,29 nM
2,CCS(=O)(=O)CCN(C(=O)Cc1ccc(C(F)(F)F)c(F)c1)[C@H](C)c1nc2ncccc2c(=O)n1-c1ccc(F)cc1,58 nM
3,CCS(=O)(=O)CCN(C(=O)Cc1ccc(F)c(C(F)(F)F)c1)[C@H](C)c1nc2ncccc2c(=O)n1-c1ccc(Cl)cc1,22 nM

# Results, then the compound that gave them:
row,IC50,SMILES
1,22 nM,C[C@H](c1nc2ccccn2c(=O)c1-c1ccc(C#N)cc1)N(CC1CCS(=O)(=O)CC1)C(=O)Cc1ccc(OC(F)(F)F)cc1
2,15 nM,C[C@H](c1nc2ncccc2c(=O)n1-c1ccc(C#N)cc1)N(CC1CCS(=O)(=O)CC1)C(=O)Cc1ccc(C(F)(F)F)c(F)c1

# System: PBL
# Experiment: Toxicity in human PBL assessed as chromosomal aberrations at 7.81 to 1000 ug/mL in the presence of S9
# Type: cell-based
# Details: not given
# How it was run: as §2
row,SMILES,Activity
1,C[C@H](c1nc2ncccc2c(=O)n1-c1ccc(C#N)cc1)N(CCS(C)(=O)=O)C(=O)Cc1ccc(F)c(C(F)(F)F)c1,Toxic
2,C[C@H](c1nc2ncccc2c(=O)n1-c1ccc(C#N)cc1)N(CC1CCS(=O)(=O)CC1)C(=O)Cc1ccc(C(F)(F)F)c(F)c1,Toxic
3,C[C@H](c1nc2ccccn2c(=O)c1-c1ccc(C#N)cc1)N(CC1CCS(=O)(=O)CC1)C(=O)Cc1ccc(OC(F)(F)F)cc1,Toxic
4,CCS(=O)(=O)CCN(C(=O)Cc1ccc(C(F)(F)F)c(F)c1)[C@H](C)c1nc2ncccc2c(=O)n1-c1ccc(F)cc1,Non-toxic
5,CCS(=O)(=O)CCN(C(=O)Cc1ccc(F)c(C(F)(F)F)c1)[C@H](C)c1nc2ncccc2c(=O)n1-c1ccc(Cl)cc1,Non-toxic

# Target: T1, C-X-C chemokine receptor type 3
# Experiment: Displacement of [125I]-IP-10 from CXCR3
# Details: not given
row,SMILES,IC50
1,C[C@H](c1nc2ncccc2c(=O)n1-c1ccc(C#N)cc1)N(CCS(C)(=O)=O)C(=O)Cc1ccc(F)c(C(F)(F)F)c1,13 nM
2,CCS(=O)(=O)CCN(C(=O)Cc1ccc(C(F)(F)F)c(F)c1)[C@H](C)c1nc2ncccc2c(=O)n1-c1ccc(F)cc1,47 nM
3,CCS(=O)(=O)CCN(C(=O)Cc1ccc(F)c(C(F)(F)F)c1)[C@H](C)c1nc2ncccc2c(=O)n1-c1ccc(Cl)cc1,6 nM

# The next lines start with the values.
row,IC50,SMILES
1,6 nM,C[C@H](c1nc2ccccn2c(=O)c1-c1ccc(C#N)cc1)N(CC1CCS(=O)(=O)CC1)C(=O)Cc1ccc(OC(F)(F)F)cc1
2,7 nM,C[C@H](c1nc2ncccc2c(=O)n1-c1ccc(C#N)cc1)N(CC1CCS(=O)(=O)CC1)C(=O)Cc1ccc(C(F)(F)F)c(F)c1

# Target: T2, C-X-C chemokine receptor type 3 (Mus musculus, UniProt O88410)
# T2 sequence (O88410 whole entry): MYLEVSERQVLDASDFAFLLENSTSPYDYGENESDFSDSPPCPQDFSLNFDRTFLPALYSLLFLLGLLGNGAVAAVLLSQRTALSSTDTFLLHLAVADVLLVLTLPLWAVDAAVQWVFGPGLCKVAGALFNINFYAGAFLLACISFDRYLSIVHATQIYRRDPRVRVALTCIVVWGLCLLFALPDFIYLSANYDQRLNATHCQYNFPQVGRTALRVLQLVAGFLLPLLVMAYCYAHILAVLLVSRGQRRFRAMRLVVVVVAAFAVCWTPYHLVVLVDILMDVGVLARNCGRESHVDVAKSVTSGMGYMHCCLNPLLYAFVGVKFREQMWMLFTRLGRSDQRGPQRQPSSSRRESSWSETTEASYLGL
# Experiment: Receptor occupancy of CXCR3 in mouse whole blood assessed as inhibition of ITAC binding by fluorescence quenching based FACS analysis
# Details: not given
row,IC50,SMILES
1,1900 nM,CCOc1ccc(-n2c([C@@H](C)N(Cc3cccnc3)C(=O)Cc3ccc(OC(F)(F)F)cc3)nc3ncccc3c2=O)cc1

# System: Blood
# Experiment: Drug level in C57BL/6 mouse blood at 10 mg/kg, sc after 1 hr
# Type: ADME, organism-based
# Set-up: dose 10 mg/kg, route subcutaneous
# Details: in vivo
# How it was run: as §1
row,Drug uptake,SMILES
1,2.3 mg/kg,CCOc1ccc(-n2c([C@@H](C)N(Cc3cccnc3)C(=O)Cc3ccc(OC(F)(F)F)cc3)nc3ncccc3c2=O)cc1
